PMC3786144 (Biochimica et biophysica acta, 2013)
Where two headings read alike, the source gives them in different places.

Tests used:
[1] = target: constitutively active ALK3 (Homo sapiens, UniProt P36894, Q233D); assay: Id1 reporter activated by constitutively active ALK3 in NIH3T3 cells; format: cell-based; settings: NIH3T3, Id1 −1150 reporter, AZD0530 100 nM overnight in 0.2% serum
In short: (§1)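 NIH3T3 cells, 4 × 10^4 per well, received fresh 10% NCS and were then transfected with 100 ng Renilla SV40 control, 100 ng mouse Id1 −1150 firefly reporter and 25 ng constitutively active ALK. Next day they went into 0.2% serum with 100 nM test compound or DMSO overnight. Dual-luciferase readout; firefly was normalised to Renilla.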

HCT116 cells = assay: Proliferation of HCT116 cells; format: cell-based; settings: preliminary results
Id3 = Id3 mRNA expression by qPCR in NIH3T3 cells; format: cell-based, mouse; settings: NIH3T3, AZD0530 100 nM 1 hour, then 20% serum
In short: (§2)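 NIH3T3 cells were starved overnight in 0.2% serum and pretreated 1 hour with test compound. They were then induced with 20% NCS for 0–120 min. RNA was taken up in Tri Reagent, and cDNA was made from 1 μg total RNA with random hexamers. qPCR was normalised to 18s rRNA. Values are means of three experiments ± standard deviations.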

c-fos promoter = c-fos promoter luciferase reporter assay in NIH3T3 cells; format: cell-based, mouse; settings: NIH3T3, AZD0530 100 nM 1 hour, then 20% NCS 4 hours
In short: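 NIH3T3 cells, 4 × 10^4 per well, were transfected with 100 ng c-fos promoter firefly reporter plus 100 ng SV40-Renilla control. Next day they were starved overnight in 0.2% NCS, treated 1 hour with 100 nM test compound, then induced with 20% NCS for 4 hours. Dual-luciferase assay; firefly was normalised to Renilla.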

Id1 promoter = Id1 promoter luciferase reporter assay in NIH3T3 cells; format: cell-based, mouse
BMPR-2 = target: T1, BMPR-2 (Homo sapiens, UniProt Q13873); assay: In vitro kinase reaction; format: biochemical; settings: 10 μM ATP, 120 minutes at 25 °C
T1 sequence (Q13873 27-1038): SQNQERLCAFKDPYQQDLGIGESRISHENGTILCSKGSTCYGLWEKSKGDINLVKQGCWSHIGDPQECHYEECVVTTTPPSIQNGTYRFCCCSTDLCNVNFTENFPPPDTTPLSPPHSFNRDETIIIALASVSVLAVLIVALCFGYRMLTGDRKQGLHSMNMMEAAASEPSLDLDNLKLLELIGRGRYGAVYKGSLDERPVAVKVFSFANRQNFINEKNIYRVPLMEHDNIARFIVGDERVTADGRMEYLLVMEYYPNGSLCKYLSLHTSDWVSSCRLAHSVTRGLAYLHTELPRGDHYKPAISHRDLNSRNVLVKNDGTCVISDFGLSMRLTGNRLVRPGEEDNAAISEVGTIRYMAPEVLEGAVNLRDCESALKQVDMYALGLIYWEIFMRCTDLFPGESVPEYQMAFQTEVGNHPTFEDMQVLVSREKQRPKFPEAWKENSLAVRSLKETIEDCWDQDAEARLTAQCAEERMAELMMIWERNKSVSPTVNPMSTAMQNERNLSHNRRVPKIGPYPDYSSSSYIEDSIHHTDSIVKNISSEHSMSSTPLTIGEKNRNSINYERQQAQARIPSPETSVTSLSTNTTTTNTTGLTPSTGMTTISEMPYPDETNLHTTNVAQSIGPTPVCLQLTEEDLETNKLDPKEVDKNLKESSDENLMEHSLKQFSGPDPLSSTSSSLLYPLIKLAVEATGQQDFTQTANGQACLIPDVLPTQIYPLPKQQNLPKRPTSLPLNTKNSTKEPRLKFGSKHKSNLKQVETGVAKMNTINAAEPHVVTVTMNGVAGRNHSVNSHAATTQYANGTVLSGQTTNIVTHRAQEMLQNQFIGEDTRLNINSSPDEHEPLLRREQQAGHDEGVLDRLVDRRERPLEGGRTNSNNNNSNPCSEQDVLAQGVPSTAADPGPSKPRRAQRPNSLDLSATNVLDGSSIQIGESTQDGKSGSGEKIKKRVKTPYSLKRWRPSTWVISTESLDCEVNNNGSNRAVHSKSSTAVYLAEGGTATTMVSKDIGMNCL
In short: (§3)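 Radiometric filter-binding assay with purified recombinant kinase/substrate pairs. Reactions ran with ATP plus 33P-ATP (10 μM final) at 10 test compound concentrations in triplicate, in 20 mM Hepes pH 7.5, 10 mM MgCl2, 1 mM EGTA, 2 mM DTT, 1% DMSO, for 120 min at 25 °C. Products were spotted on P81 paper and washed in 0.75% phosphoric acid. Activity was expressed as % of DMSO control; IC50 came from curve fitting.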

Id1 [2] = settings: A549 lung carcinoma cell line; cited from earlier work
ALK3 = ALK3 (Homo sapiens, UniProt P36894); assay: In vitro kinase reaction; format: biochemical
In short: as §3

ALK1 = ALK1 (Homo sapiens, UniProt P37023); assay: In vitro kinase reaction; format: biochemical
In short: as §3

[3] = system: constitutively active ALK1; assay: Id1 reporter activated by constitutively active ALK1 in NIH3T3 cells; format: cell-based; settings: NIH3T3, Id1 −1150 reporter, AZD0530 100 nM overnight in 0.2% serum
In short: as §1

Smad1/5 = settings: A549 cells; cited from earlier work
Id1 [4] = assay: Id1 mRNA expression by qPCR in NIH3T3 cells; format: cell-based, mouse; settings: for Id1 RNA levels on serum induction: then 20% serum 0 to 120 minutes; for response of the Id1 gene to serum: data not shown
c-fos = c-fos mRNA expression by qPCR in NIH3T3 cells; format: cell-based, mouse; settings: then 20% serum
In short: as §2

[5] = system: plasminogen activator inhibitor-1 (PAI-1); assay: PAI-1 mRNA expression by qPCR in NIH3T3 cells; format: cell-based, mouse; settings: NIH3T3, AZD0530 100 nM 1 hour, then 20% serum
In short: as §2

Smad1/5/8 = assay: Total Smad1/5/8 immunoblot in NIH3T3 cells; format: cell-based, mouse; settings: NIH3T3, Dorsomorphin 1μM 1 hour, then serum
In short: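 Serum-starved NIH3T3 cells were treated 1 hour with DMSO or test compound, then serum-stimulated. Lysis was in passive lysis buffer, followed by SDS-PAGE (10% or 12%) and nitrocellulose transfer with 6% milk block. Phospho-specific or total primaries (1:1000) were applied overnight at 4°C, then fluorescent secondaries (1:10,000) for 1 hour at room temperature, with infrared imaging. Actin served as loading control.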

phospho-Smad1/5/8 [6] = assay: Phospho-Smad1/5/8 immunoblot in HCT116 cells; format: cell-based; settings: HCT116, Dorsomorphin 1 μm
In short: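 HCT116 cells were starved overnight in 0.2% serum with DMSO or test compound, lysed in passive lysis buffer and cleared at 11,000 × g. Proteins were run by SDS-PAGE and blotted to nitrocellulose. Phospho-Smad1/5/8 primary (1:1000) was applied overnight at 4°C, followed by fluorescent secondary (1:10,000) and infrared imaging. Actin served as loading control.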

Id1 [7] = assay: Id1 mRNA expression by qPCR in HCT116 cells; format: cell-based; settings: HCT116, Dorsomorphin 1 μm
In short: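 HCT116 cells, kept in DMEM with 10% FBS at 5% CO2, were starved overnight in 0.2% serum with DMSO or test compound. RNA was isolated in Tri Reagent. cDNA was made from 1 μg total RNA with random hexamers. Id1 mRNA was quantified by qPCR normalised to 18s rRNA.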

phospho-Smad1/5/8 [8] = assay: Phospho-Smad1/5/8 immunoblot in NIH3T3 cells; format: cell-based, mouse; settings: NIH3T3, Dorsomorphin 1μM 1 hour, then serum
Id1 [9] = settings: MDA-MB-231 breast carcinoma line; cited from earlier work
[10] = NIH3T3, AZD0530 100 nM 1 hour, then 20% NCS 4 hours

ALK1, sequence (P37023 22-503): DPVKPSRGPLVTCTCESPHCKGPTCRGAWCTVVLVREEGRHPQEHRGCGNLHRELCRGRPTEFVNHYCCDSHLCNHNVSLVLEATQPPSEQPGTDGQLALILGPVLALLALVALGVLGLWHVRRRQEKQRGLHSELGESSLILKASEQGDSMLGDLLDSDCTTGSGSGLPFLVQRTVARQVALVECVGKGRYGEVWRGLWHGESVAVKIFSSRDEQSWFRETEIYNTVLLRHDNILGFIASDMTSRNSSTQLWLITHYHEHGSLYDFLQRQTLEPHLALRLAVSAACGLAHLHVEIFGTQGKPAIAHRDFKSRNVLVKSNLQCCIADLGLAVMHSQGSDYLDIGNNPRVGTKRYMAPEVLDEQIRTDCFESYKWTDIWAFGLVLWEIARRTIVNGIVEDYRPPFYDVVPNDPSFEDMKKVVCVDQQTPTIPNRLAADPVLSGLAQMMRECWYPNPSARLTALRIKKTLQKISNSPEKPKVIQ
constitutively active ALK3, sequence (P36894 24-532 Q233D): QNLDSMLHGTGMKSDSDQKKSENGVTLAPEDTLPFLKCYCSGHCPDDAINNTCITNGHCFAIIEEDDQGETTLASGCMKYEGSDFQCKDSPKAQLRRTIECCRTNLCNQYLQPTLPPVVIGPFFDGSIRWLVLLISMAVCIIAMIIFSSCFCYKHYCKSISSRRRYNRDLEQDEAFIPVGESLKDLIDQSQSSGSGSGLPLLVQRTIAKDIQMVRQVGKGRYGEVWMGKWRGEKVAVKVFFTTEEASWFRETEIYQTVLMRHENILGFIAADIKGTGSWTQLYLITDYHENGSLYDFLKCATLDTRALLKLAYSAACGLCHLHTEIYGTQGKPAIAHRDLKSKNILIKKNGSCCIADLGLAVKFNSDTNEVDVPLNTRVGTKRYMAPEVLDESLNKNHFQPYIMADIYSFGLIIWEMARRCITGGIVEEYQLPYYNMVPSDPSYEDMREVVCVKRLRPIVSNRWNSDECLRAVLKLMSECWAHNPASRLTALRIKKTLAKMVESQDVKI
ALK3, sequence (P36894 24-532): as the sequence (P36894 24-532 Q233D) above, with D210Q counted along it

CN1CCN(CCOc2cc(OC3CCOCC3)c3c(Nc4c(Cl)ccc5c4OCO5)ncnc3c2)CC1 [AZD0530, saracatinib]
activation of the Id1 promoter by constitutively active ALK3 [1]: significantly decreased
proliferation of HCT116 cells (HCT116 cells): did not reduce
Id3 expression on serum induction (Id3): strongly reduced
serum induction of the c-fos promoter (reporter) (c-fos promoter): little effect
Id1 serum induction, promoter activation (−1150 Id1 reporter) (Id1 promoter; [10]): complete loss
serum induction of the 4X BRE-SBE reporter (Id1 promoter; [10]): blocked
inhibition of BMPR-2 kinase activity (BMPR-2): no inhibition
Id1 expression (Id1 [2]): inhibit Id1 expression
IC50 (ALK3): 3 to 30 nM
IC50 (ALK1): 3 to 30 nM
activation of the Id1 promoter by constitutively active ALK1 [3]: significantly decreased
activation of Smad1/5 (Smad1/5): prevented activation
Id1 serum induction, mRNA expression (Id1 [4]; NIH3T3, AZD0530 100 nM 1 hour, then 20% serum): complete loss
c-fos induction by serum (mRNA) (c-fos; NIH3T3, AZD0530 100 nM 1 hour): no effect
PAI-1 serum activation (mRNA) [5]: decrease in serum activation

c1cc(-c2cnn3cc(-c4ccc(OCCN5CCCCC5)cc4)cnc23)ccn1 [Dorsomorphin, dorsomorphin]
total level of Smad1/5/8 (Smad1/5/8): unchanged
phospho-Smad1/5/8 levels (phospho-Smad1/5/8 [6]): inhibition
Id1 expression (mRNA) (Id1 [7]): inhibition
induction of Id1 mRNA in response to serum (Id1 [4]; NIH3T3, Dorsomorphin 1 hour, then 20% NCS 1 hour): strongly inhibited
phosphorylation of Smad1/5/8 (phospho-Smad1/5/8 [8]): inhibits the phosphorylation

O=c1cc(N2CCOCC2)oc2c(-c3ccccc3)cccc12 [LY294002]
Id1 RNA levels on serum induction (Id1 [4]; NIH3T3, LY294002 10 μM 1 hour): unchanged
c-fos expression on serum induction (c-fos; NIH3T3, LY294002 10 μM 1 hour): little effect

O=C(NOC[C@H](O)CO)c1ccc(F)c(F)c1Nc1ccc(I)cc1F [PD0325901]
Id1 RNA levels on serum induction (Id1 [4]; NIH3T3, PD0325901 5 μM 1 hour): unchanged
c-fos expression on serum induction (c-fos; NIH3T3, PD0325901 5 μM 1 hour): dramatically decreased

CC(C)(C)n1nc(-c2ccc(Cl)cc2)c2c(N)ncnc21 [PP2]
Id1 expression (Id1 [9]): inhibited Id1 expression
response of the Id1 gene to serum (Id1 [4]): Neither another Src inhibitor, PP2, nor the BCR-abl inhibitor, imatinib, had any effect

C[C@@H]1C[C@@H]([C@H](O)CC2CC(=O)NC(=O)C2)C(=O)[C@@H](C)C1 [cycloheximide]
BMP2 induction of Id1 in the presence of the protein synthesis inhibitor (Id1 [4]; NIH3T3, 50 μg/ml cycloheximide, BMP2 (supplemental Fig. S3)): higher

Cc1ccc(NC(=O)c2ccc(CN3CCN(C)CC3)cc2)cc1Nc1nccc(-c2cccnc2)n1 [imatinib]
response of the Id1 gene to serum (Id1 [4]): Neither another Src inhibitor, PP2, nor the BCR-abl inhibitor, imatinib, had any effect

B1: Noggin: BMP antagonist noggin (protein, UniProt Q13253 28-232, looked up)
Noggin: QHYLHIRPAPSDNLPLVDLIEHPDPIFDPKEKDLNETLLRSLLGGHYDPGFMATSPPEDRPGGGGGAAGGAEDLAELDQLLRQRPSGAMPSEIKGLEFSEGLAQGKKQRLSKKLRRKLQMWLWSQTFCPVLYAWNDLGSRFWPRYVKVGSCFSKRSCSVPEGMVCKPSKSVHLTVLRWRCQRRGGQRCGWIPIQYPIISECKCSC
serum activation of the Id1 promoter (reporter assay) (Id1 promoter; NIH3T3, mId1 −1150 reporter, noggin during serum-starvation, 20% serum): abolished serum activation
serum induction of Id1 mRNA (Id1 [4]; NIH3T3, 100 ng/ml noggin during serum-starvation, 20% serum): abolished serum induction
